High-throughput results: PubChem BioAssay, The Scripps Research Institute Molecular Screening Center
SIAE inh: inhibitors of human sialic acid acetylesterase SIAE; Q9HAT2; SIAE FP-Rh probe binding, fluorescence polarization; inhibition, % at 9.66 µM; hit rate 0.69% among 370,000; AID 1053197;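 active means inhibition above a cutoff: mean of compounds within the control limits plus 3 SD of those, cut at about 17% in these data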;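 further: 0% = plate median of compound wells and 100% = probe without SIAE protein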
Target sequence (Q9HAT2 whole entry, looked up): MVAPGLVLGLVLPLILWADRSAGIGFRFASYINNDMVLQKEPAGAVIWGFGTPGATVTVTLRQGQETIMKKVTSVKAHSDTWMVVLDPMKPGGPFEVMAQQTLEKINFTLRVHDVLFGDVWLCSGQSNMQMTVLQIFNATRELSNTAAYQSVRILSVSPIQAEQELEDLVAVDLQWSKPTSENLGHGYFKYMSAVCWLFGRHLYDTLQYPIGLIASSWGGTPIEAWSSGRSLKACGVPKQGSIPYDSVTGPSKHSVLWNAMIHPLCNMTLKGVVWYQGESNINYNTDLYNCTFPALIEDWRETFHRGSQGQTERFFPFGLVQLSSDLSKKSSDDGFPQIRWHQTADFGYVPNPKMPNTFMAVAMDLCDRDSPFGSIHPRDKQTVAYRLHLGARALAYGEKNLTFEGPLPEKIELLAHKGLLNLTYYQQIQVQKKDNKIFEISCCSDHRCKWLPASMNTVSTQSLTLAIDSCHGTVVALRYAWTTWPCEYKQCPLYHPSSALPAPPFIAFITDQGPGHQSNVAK
mABHD4 FP: inhibits mouse alpha/beta hydrolase domain 4 | hit rate 0.54% among 370,000 | Q8VD66 | AID 720543 | purified mABHD4, FP-Rh probe fluorescence polarization | inhibition, % at 8.92 µM;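 active means inhibition exceeding the mean over every tested compound plus 3 SD, cut at about 30% in these data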;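 further: 0% = plate median of compound wells and 100% = S159A mutant with DMSO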
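Doses – 8.92 µM, single dose · Material – wild-type mouse ABHD4 protein · Replication – single well per compound (singlicate) · Measure – percent inhibition of probe binding, normalized to plate controls · Schedule – 45 min compound pre-incubation plus 60 min probe step, 25 °C · Detection – fluorescence polarization with parallel and perpendicular emission, 525/598 nm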
HTRA1 inhibitor: blocks human HTRA1 serine peptidase; recombinant HTRA1, FP-rhodamine activity-based probe, fluorescence polarization; inhibition, % at 5.96 µM; hit rate 0.5% among 340,000; AID 504803; in the data active means inhibition above about 36%;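 further: 0% = enzyme with DMSO and 100% = wells lacking enzyme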
TDP2 inh: TDP2 (human) inhibition, absorbance primary screen; inhibition, % at 12.8 µM; recombinant TDP2, T5PNP hydrolysis, p-nitrophenol absorbance 415 nm; hit rate 0.34% among 370,000;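 active means inhibition above the mean of all tested compounds plus 3 SD, set per campaign, cut at about 25% in these data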;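 further: 0% = DMSO with enzyme and 100% = buffer with substrate but no TDP2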
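Incubation: 2 h at 37 °C; Test system: recombinant human TDP2; Quantity: enzyme 120 nM; Read-out basis: percent inhibition; Medium: 50 mM Tris-HCl pH 7.5 with Mg2+, KCl, DTT, BSA; Repeats: single replicate; Compound: 12.8 µM single point, 1% DMSO; Signal: epi absorbance; Reagent: 5 mM T5PNP chromogenic substrate; Benchmarks: no-enzyme high, DMSO-plus-enzyme low.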
TCR CD3 inh: blocks the human TCR-CD3 interaction. TAMRA-labeled TCR probe fluorescence, biochemical. inhibition, % at 9.4 µM. hit rate 0.37% among 360,000. AID 651800;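 further: recombinant mutant TCR 2C K166C tagged with TAMRA read by polarization; 0% = receptor in buffer alone and 100% = receptor with positive control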
LEDGF integ inh: blocks HIV-1 LEDGF/p75-dependent DNA integration; hit rate 0.64% among 370,000; AID 743269; TR-FRET IN-LEDGF/p75 DNA integration, Eu/Cy5; inhibition, % at 3.7 µM;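 active means inhibition above the screen-wide mean plus 3 SD, cut at about 13% in these data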;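 further: signal is the Cy5 over europium emission ratio at 671 and 618 nm; 0% = plate median of compound wells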
BSA probe FL: BSA probe counter-screen for TCR-CD3 inhibitors; shares compounds with TCR CD3 inh; TAMRA-labeled BSA probe fluorescence counterscreen; inhibition, % at 9.4 µM; hit rate 10% among 1,200; in the data active means inhibition above about 23%;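 further: 0% = buffer low control and 100% = reference high control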
TCR-CD3 conf: TCR-CD3 interaction inhibition, confirmation. TAMRA-labeled TCR probe fluorescence binding assay. AID 652036. shares compounds with TCR CD3 inh. inhibition, % at 9.4 µM. hit rate 48% among 1,200
ABHD4 confirm: confirmation of mouse ABHD4 inhibitors; shares compounds with mABHD4 FP; purified mABHD4, FP-Rh probe fluorescence polarization; inhibition, % at 8.92 µM; hit rate 55% among 1,800; AID 720658;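 active means mean inhibition across replicates above the hit cutoff set in the primary screen, cut at about 30% in these data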;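 further: 0% = wild-type ABHD4 with DMSO and 100% = catalytically dead S159A mutant with DMSO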
TDP2 inh conf: confirmation of human TDP2 inhibitors; shares compounds with TDP2 inh; recombinant human TDP2, absorbance read-out; inhibition, % at 12.8 µM; hit rate 22% among 1,100; AID 743263; in the data active means inhibition above about 25%;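 further: 0% = vehicle with enzyme and 100% = no enzyme buffer only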
IN multimer up: HIV-1 integrase multimerization activation, counter-screen | hit rate 17% among 2,000 | activation, % at 7.7 µM | TR-FRET HIV-1 integrase multimerization, biochemical | shares compounds with LEDGF integ inh | AID 1053131; in the data active means activation above about 8.9%
TR-FRET interf: TR-FRET optical interference, LEDGF/p75 integration counter-screen; inhibition, % at 7.7 µM; 2,000 tested, under 10 active; TR-FRET optical interference counterscreen, HIV-1 IN multimerization; shares compounds with LEDGF integ inh;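 active means inhibition above the mean over all tested compounds plus 3 SD, which no compound reached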;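 further: 0% = integrase with antibodies and DMSO and 100% = antibodies without integrase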
IN-LEDGF confirm: LEDGF/p75-dependent HIV-1 integration inhibition, confirmation; shares compounds with LEDGF integ inh; TR-FRET LEDGF/p75-dependent HIV-1 integration, biochemical; inhibition, % at 3.7 µM; hit rate 36% among 2,000; AID 1053136; in the data active means inhibition above about 14%
SIAE inh conf: human SIAE inhibition, confirmation; hit rate 13% among 2,300; AID 1117263; inhibition, % at 9.66 µM; shares compounds with SIAE inh; SIAE FP-Rh activity-based probe, fluorescence polarization;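 active means mean inhibition of the replicates above the hit cutoff set in the primary screen, cut at about 17% in these data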;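 further: 0% = SIAE with DMSO and probe and 100% = probe without SIAE; inhibitors lower polarization as more probe stays unbound to SIAE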
* hit, by the source's call; i = inactive; . = no result given. In the library only some 2.2% were active in any assay of this set; here they are far more common. Unless noted, no stated cut-off is given here; in the data, active means inhibition above about 19%; inactive means the rest.

SMILES	SIAE inh	mABHD4 FP	HTRA1 inhibitor	TDP2 inh	TCR CD3 inh	LEDGF integ inh	ABHD4 confirm	others
CC1CN1P1(=O)OCC(C)([N+](=O)[O-])CO1 (centres undefined)	-4	-10	4	-6	-4	4	.
C=CCn1c(O)c(C(C)=Nc2ccc(N(CC)CC)cc2)c(=O)[nH]c1=O	2	39*	7	2	2	12	0
CCOC(=O)c1c(C)n(Cc2ccccc2)c2ccc(OCC(O)CNC(C)(C)C)cc12 (centres undefined)	5	4	-36	-8	3	5	.
C[C@@H]1CN([C@H](C)CO)C(=O)CCCn2nncc2CO[C@@H]1CN(C)C(=O)Oc1ccccc1	5	-2	1	8	0	0	.
CCN(CC)c1ccc(N=Cc2c(O)n(-c3ccccc3C)c(=O)[nH]c2=O)cc1	12	64*	60*	7	18	28*	4	IN multimer up=1;TR-FRET interf=-3;IN-LEDGF confirm=5
CN1CCC(O)(c2ccccc2)C(C(=O)c2ccccc2)C1 (centres undefined)	-3	-16	0	-6	0	-3	.
Cc1ccc(/C=C2\C(=O)NC(=S)N(c3ccccc3F)C2=O)s1	-97	-212	-24	-3	45*	1	.	BSA probe FL=-31;TCR-CD3 conf=-16
Nc1c(Br)cc2c3c(cccc13)-c1ccccc1-2	4	55*	.	64*	1	6	57*	TDP2 inh conf=17
COc1ccc(-c2ccc3c(c2)CN(C(=S)NCCc2ccccc2)Cc2cnnn2-3)cc1	-43	-60	.	4	26*	2	.	BSA probe FL=8;TCR-CD3 conf=17
NP(=O)(Oc1ccccc1Cl)Oc1ccccc1Cl	6	5	16	-8	-3	-6	.
O=C1NC(=O)N(c2ccccc2)C(=O)/C1=C/c1ccoc1	-7	10	-2	8	24*	9	.	BSA probe FL=-1;TCR-CD3 conf=4
Cc1[nH]c2ccc(OC(F)(F)F)cc2c1CCNCc1ccc(Cl)cc1	8	42*	13	-7	-2	-1	31*
O=C(N/N=C/c1c(O)n(CCc2ccccc2)c(=O)[nH]c1=O)c1ccccc1O	7	39*	35	-7	23*	-5	.	BSA probe FL=-4;TCR-CD3 conf=28*
O=[N+]([O-])/C=C/c1c(Cl)cccc1Cl	0	14	3	0	-10	-9	.
O=C(N/N=C/c1c(O)n(Cc2ccc(F)cc2)c(=O)[nH]c1=O)c1ccccc1O	11	34*	24	-4	12	-6	52*
CN(C)c1cc[n+](CC(O)C[n+]2ccc(N(C)C)cc2)cc1	4	6	-7	-6	7	2	.
Cc1cc(/C=C2\C(=O)NC(=O)N(Cc3ccccc3)C2=O)c(C)n1C1CC1	-25	-3	-11	1	1	1	.
CCN1CCN(CC(=O)c2c(C)n(Cc3ccccc3)c3ccc(OC)cc23)CC1	-9	1	-9	2	4	1	.
FC(F)(F)c1ccc(-c2ccc3c(c2)CNCc2cnnn2-3)cc1	3	34*	.	3	1	-5	25
CC/C(=N\NC(=O)c1ccccc1Cl)c1c(O)n(C2CCCCC2)c(=O)[nH]c1=O	0	-3	7	-7	21*	-1	.	BSA probe FL=-5;TCR-CD3 conf=18
Nc1ccc(N=Nc2ccccc2)cc1	2	-1	10	1	-9	-2	.
CC/C(=N\NC(=O)c1ccccc1)c1c(O)n(C2CCCCC2)c(=O)[nH]c1=O	18*	0	1	16	20*	3	.	BSA probe FL=-4;TCR-CD3 conf=14;SIAE inh conf=4
COC(=O)C1=C(c2ccc3ccccc3c2)C[C@@H]2CC[C@H]1N2C(=O)N1CCC(C)CC1	.	.	-22	.	.	.	.
O=C(N/N=C/c1c(O)n(-c2cccc3ccccc23)c(=O)[nH]c1=O)c1ccncc1	-1	0	6	-5	22*	2	.	BSA probe FL=-6;TCR-CD3 conf=10
COc1ccc(-c2ccc3c(c2)CN(C(=O)CCc2ccccc2)Cc2cnnn2-3)cc1	-11	-12	.	13	-4	-2	.
SMILES	SIAE inh	mABHD4 FP	HTRA1 inhibitor	TDP2 inh	TCR CD3 inh	LEDGF integ inh	ABHD4 confirm	others
CN(C)c1ccc(/C=C2\C(=O)NC(=O)N(CCc3ccc(F)cc3)C2=O)cc1	-34	-5	-25	1	-42	-1	.
O=c1[nH]c(=S)n(-c2ccc(Cl)cc2)c(O)c1C=Nc1ccc(N2CCOCC2)cc1	-1	40*	7	8	5	0	29
O=C(NC1CCCCC1)Oc1cc2oc(=O)sc2cc1Cl	3	31*	8	29*	3	0	24	TDP2 inh conf=12
COc1ccc(Cn2c(O)c(/C=N/NC(=O)c3ccccc3)c(=O)[nH]c2=O)cc1	5	-1	10	1	3	2	.
O=C1C(Cl)=CC(=Nc2ccc(O)cc2)C=C1Cl	21*	32*	25	4	-3	8	58*
COc1ccc(C(=O)CC(c2ccc3c(c2)OCO3)c2c(O)c3ccccc3oc2=O)cc1OC (centres undefined)	4	8	-4	-2	-6	-3	.
